Results: article PMC2771199 (Bioorganic & medicinal chemistry, 2009)
“Also recorded” adds a separate entry of the source. Where two headings read alike, the source gives them in different places. One block for each compound: values may come before it. Where a SMILES comes first, the peptide text is derived from it. The star is where a group is joined. Dnp = O=[N+]([O-])c1ccc(*)c([N+](=O)[O-])c1

Tests used:
LPA3 [1] = target: T1, LPA3 (Homo sapiens, UniProt Q9UBY5); assay: LPA receptor-promoted intracellular Ca2+ mobilization, LPA3; assay type: cell-based; conditions: for LPA3 antagonist activity (in words): Ca2+ assay; for % inhibition at 10μM: Table 3, LPA3 inhibition
T1 sequence (Q9UBY5 1-353): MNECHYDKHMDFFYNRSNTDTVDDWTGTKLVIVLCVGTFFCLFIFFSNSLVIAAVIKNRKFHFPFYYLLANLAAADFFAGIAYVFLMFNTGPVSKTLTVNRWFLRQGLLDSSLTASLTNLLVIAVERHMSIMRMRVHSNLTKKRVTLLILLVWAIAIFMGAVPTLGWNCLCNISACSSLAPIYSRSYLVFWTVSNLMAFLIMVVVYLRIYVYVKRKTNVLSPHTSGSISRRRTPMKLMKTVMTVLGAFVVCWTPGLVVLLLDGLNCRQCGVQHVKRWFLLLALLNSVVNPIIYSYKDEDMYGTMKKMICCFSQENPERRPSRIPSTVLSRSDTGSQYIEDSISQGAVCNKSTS

LPA3 [2] = target: T1, LPA3; conditions: previously reported antagonists, cited from earlier work
LPA4 [3] = target: T2, LPA4 (Homo sapiens, UniProt Q99677); conditions: read-out: IC50 LPA4; previously reported antagonists; NE no effect; cited from earlier work
LPA5 [4] = target: T3, LPA5 (Homo sapiens, UniProt Q9H1C0); conditions: read-out: IC50 LPA5; previously reported antagonists; NE no effect; cited from earlier work
LPA1 [5] = target: T4, LPA1 (Homo sapiens, UniProt Q92633); conditions: read-out: IC50 LPA1; previously reported antagonists; NE no effect; cited from earlier work
LPA2 [6] = target: T5, LPA2 (Homo sapiens, UniProt Q9HBW0); conditions: previously reported antagonists, cited from earlier work; for IC50: read-out: IC50 LPA2, NE no effect
LPA1 [7] = target: T4, LPA1; assay: LPA receptor-promoted intracellular Ca2+ mobilization, LPA1; assay type: cell-based; conditions: for IC50: read-out: IC50 LPA1, dose response; for LPA1 antagonist activity (in words): Ca2+ assay
In short: (§1)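 Cells stably expressing the given LPA receptor were plated and cultured overnight, then moved to serum-free medium for 4-6 h and loaded with fura-2. Intracellular Ca2+ was read on a plate fluorometer as the ratio of 520 nm emission under 340 vs 380 nm excitation. Test compounds were dissolved in methanol, diluted in buffer, and run in quadruplicate. IC50 was taken from concentration-response curves.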

LPA2 [8] = target: T5, LPA2; assay: LPA receptor-promoted intracellular Ca2+ mobilization, LPA2; assay type: cell-based; conditions: read-out: IC50 LPA2; dose response
In short: as §1

LPA4 [9] = target: T2, LPA4; assay: LPA receptor-promoted intracellular Ca2+ mobilization, LPA4; assay type: cell-based; conditions: read-out: IC50 LPA4; dose response
In short: as §1

LPA5 [10] = target: T3, LPA5; assay: LPA receptor-promoted intracellular Ca2+ mobilization, LPA5; assay type: cell-based; conditions: for IC50: read-out: IC50 LPA5, dose response
In short: as §1

[11] = 10 μM compound against 200 nM LPA

T3 sequence (Q9H1C0 whole entry, species assumed): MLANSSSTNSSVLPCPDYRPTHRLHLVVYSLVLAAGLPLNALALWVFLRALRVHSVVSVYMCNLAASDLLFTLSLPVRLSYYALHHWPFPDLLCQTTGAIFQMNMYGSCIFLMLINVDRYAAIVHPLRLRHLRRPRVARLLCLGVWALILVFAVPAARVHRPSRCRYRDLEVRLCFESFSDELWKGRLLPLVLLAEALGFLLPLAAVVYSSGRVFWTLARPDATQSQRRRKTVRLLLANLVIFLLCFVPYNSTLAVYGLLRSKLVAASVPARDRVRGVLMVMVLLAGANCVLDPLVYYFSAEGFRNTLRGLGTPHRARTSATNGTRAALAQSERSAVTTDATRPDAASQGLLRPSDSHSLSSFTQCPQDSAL
T5 sequence (Q9HBW0 whole entry, species assumed): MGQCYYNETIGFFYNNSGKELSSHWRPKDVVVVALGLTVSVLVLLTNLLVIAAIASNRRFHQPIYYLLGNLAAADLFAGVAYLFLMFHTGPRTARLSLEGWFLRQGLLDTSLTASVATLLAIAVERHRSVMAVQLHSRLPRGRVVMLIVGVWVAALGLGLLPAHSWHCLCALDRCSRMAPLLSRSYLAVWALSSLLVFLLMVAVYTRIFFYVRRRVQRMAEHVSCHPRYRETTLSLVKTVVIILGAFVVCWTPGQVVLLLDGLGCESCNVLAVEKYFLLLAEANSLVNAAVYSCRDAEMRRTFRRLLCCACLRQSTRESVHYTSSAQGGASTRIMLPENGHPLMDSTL
T4 sequence (Q92633 whole entry, species assumed): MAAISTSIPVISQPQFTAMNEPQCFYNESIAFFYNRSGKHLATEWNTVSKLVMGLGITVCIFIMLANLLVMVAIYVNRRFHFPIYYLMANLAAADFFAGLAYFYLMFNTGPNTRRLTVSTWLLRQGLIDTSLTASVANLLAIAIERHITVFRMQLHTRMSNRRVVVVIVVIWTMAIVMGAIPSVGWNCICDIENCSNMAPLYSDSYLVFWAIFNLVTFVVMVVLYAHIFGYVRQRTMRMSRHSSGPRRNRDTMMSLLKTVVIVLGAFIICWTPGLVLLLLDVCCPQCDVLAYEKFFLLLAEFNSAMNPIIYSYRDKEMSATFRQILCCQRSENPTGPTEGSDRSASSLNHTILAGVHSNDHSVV
T2 sequence (Q99677 whole entry, species assumed): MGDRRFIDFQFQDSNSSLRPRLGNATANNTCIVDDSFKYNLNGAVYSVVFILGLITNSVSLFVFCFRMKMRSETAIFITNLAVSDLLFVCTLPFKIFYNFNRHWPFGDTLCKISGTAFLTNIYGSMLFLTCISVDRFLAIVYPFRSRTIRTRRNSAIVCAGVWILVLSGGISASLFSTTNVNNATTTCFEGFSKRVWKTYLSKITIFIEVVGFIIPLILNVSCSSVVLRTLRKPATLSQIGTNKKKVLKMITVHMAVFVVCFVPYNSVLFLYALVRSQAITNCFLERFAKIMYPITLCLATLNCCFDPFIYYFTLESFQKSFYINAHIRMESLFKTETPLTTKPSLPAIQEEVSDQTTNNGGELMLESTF

SMILES: Cc1ccc(Oc2ccc3c(c2)C(=O)N(CC2CCCO2)C3=O)cc1 (stereo not shown) [Compound 14]
LPA3 antagonist activity (in words) (LPA3 [1]): not active

SMILES: O=C(O)/C=C/C(=O)Nc1cccc(NC(=O)/C=C/C(=O)O)c1 [Compound 2]
IC50 (LPA3 [2]; read-out: IC50 LPA3, NE no effect): > 10 µM | IC50 (LPA4 [3]): > 10 µM | IC50 (LPA5 [4]): > 10 µM

SMILES: O=C(O)/C=C/C(=O)Nc1cccc(NC(=O)/C=C/C(=O)O)c1C(=O)O [Compound 3]
IC50 (LPA1 [5]): > 10 µM | Imax LPA2 (LPA2 [6]): 53.3% | Imax LPA3 (LPA3 [2]): 81.7% | IC50 (LPA4 [3]): > 10 µM | IC50 (LPA5 [4]): > 10 µM

SMILES: O=C(O)/C=C/C(=O)Nc1ccc(Oc2cccc(Oc3ccc(NC(=O)/C=C/C(=O)O)cc3)c2)cc1 [Compound 4]
IC50 (LPA4 [3]): > 10 µM | IC50 (LPA5 [4]): > 10 µM

SMILES: O=C(O)CN1C(=O)c2ccc(Oc3ccc([N+](=O)[O-])cc3)cc2C1=O [Compound 11]
IC50 (LPA1 [7]): > 10 µM | IC50 (LPA2 [8]): > 10 µM | LPA3 antagonist activity (in words) (LPA3 [1]): no inhibition; also recorded: no activity | LPA3 antagonist activity (in words) (LPA3 [1]; listed as compound 11): no antagonist activity | IC50 (LPA3 [1]; read-out: IC50 LPA3, dose response, activation by 200 nM LPA): > 10 µM | inhibition at 10 µM (LPA3 [1]; read-out: Percent inhibiton at 10μM, Table 2, 10 μM compound against 200 nM LPA): < 10% | IC50 (LPA4 [9]): > 10 µM | IC50 (LPA5 [10]): > 10 µM

SMILES: O=C(O)COc1ccc(N2C(=O)c3ccc(Oc4cccc([N+](=O)[O-])c4)cc3C2=O)cc1 [Compound 6]
% inhibition at 10μM (LPA3 [1]; [11]): agonist

SMILES: NCC(=O)N[C@@H](CSc1ccc([N+](=O)[O-])cc1[N+](=O)[O-])C(=O)N[C@@H](CCC(=O)O)C(=O)O [Compound 1] (H-Gly-Cys(Dnp)-Glu-OH)
IC50 (LPA1 [5]): > 10 µM | IC50 (LPA2 [6]): > 10 µM | Imax LPA3 (LPA3 [2]): 69.8% | IC50 (LPA4 [3]): > 10 µM | IC50 (LPA5 [4]): > 10 µM

SMILES: O=C(O)c1ccc2c(c1)C(=O)N(c1cccc(Oc3ccc([N+](=O)[O-])cc3)c1)C2=O [Compound 20]
LPA1 antagonist activity (in words) (LPA1 [7]): LPA1 antagonists | IC50 (LPA2 [8]): > 10 µM | fold increase in potency compared to compound 5 (LPA3 [1]; LPA3 IC50 versus compound 5): 6 fold | % inhibition at 10μM (LPA3 [1]; [11]): > 50% | IC50 (LPA4 [9]): > 10 µM | LPA5 antagonist activity (in words) (LPA5 [10]; Ca2+ assay): LPA5 antagonist

Continued, in another order:

% inhibition at 10μM (LPA3 [1]; [11]): Agonist
SMILES: CC(=O)COc1ccc(NC(=O)CN2C(=O)c3ccc([N+](=O)[O-])cc3C2=O)cc1 [Compound 18]

LPA1 antagonist activity (in words) (LPA1 [7]): LPA1 antagonists | IC50 (LPA2 [8]): > 10 µM | IC50 (LPA4 [9]): > 10 µM | IC50 (LPA5 [10]): > 10 µM
SMILES: Cc1ccc(Oc2ccc3c(c2)C(=O)N(CC(=O)O)C3=O)cc1 [Compound 12]

IC50 (LPA1 [7]): > 10 µM | IC50 (LPA2 [8]): > 10 µM | IC50 (LPA4 [9]): > 10 µM | IC50 (LPA5 [10]): > 10 µM
SMILES: O=C(O)CN1C(=O)c2ccc(Oc3cccc([N+](=O)[O-])c3)cc2C1=O [Compound 5, [5-(3-nitrophenoxy)-1,3-dioxo-1,3-dihydro-2-isoindol-2-yl]acetic acid]
IC50 (LPA1 [5]): > 10 µM | IC50 (LPA2 [6]): > 10 µM | IC50 (LPA4 [3]): > 10 µM | IC50 (LPA5 [4]): > 10 µM

LPA3 antagonist activity (in words) (LPA3 [1]): active
SMILES: O=C1c2ccc(Oc3cccc([N+](=O)[O-])c3)cc2C(=O)N1Cc1cccnc1 [Compound 8]

% inhibition at 10μM (LPA3 [1]; [11]): Agonist
SMILES: O=C(O)CN1C(=O)c2ccc(C(=O)c3cccc([N+](=O)[O-])c3)cc2C1=O [Compound 15]
